Common to all, as to format: functional
In one assay the test system is Bacillus subtilis. Put plainly: Antibacterial activity against gram positive Bacillus subtilis MTCC 441. In outline: (§1)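 MIC determined by broth dilution per NCCL standards; test panel comprised Gram-positive Bacillus subtilis (MTCC 441), Bacillus sphaericus (MTCC 11), Staphylococcus aureus (MTCC 96) and Gram-negative Chromobacterium violaceum (MTCC 2656), Klebsiella aerogenes (MTCC 39), Pseudomonas aeruginosa (MTCC 741); highest concentration tested 200 μg/ml; penicillin and streptomycin run under identical conditions as reference agents.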

The subject of assay [1] is Lysinibacillus sphaericus. As to the kind of experiment: Antibacterial activity against gram positive Bacillus sphaericus (MTCC 11). In outline:
(§2)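 MICs were determined by broth dilution following National Committee for Clinical Laboratory (NCCL) standards. The same conditions were used for penicillin and streptomycin as reference agents.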

In a further assay the test system is Staphylococcus aureus. Put plainly: Antibacterial activity against gram positive Staphylococcus aureus(MTCC 96). The method, boiled down:
as §1

A further assay has as its system Klebsiella aerogenes. As to the kind of experiment: Antibacterial activity against gram negative Klebsiella aerogenes(MTCC 39). In outline: as §1
The subject of assay [2] is Chromobacterium violaceum. As to the kind of experiment: Antibacterial activity against gram negative Chromobacterium violaceum(MTCC 2656). The method, boiled down:
as §1

The next assay relates to Pseudomonas aeruginosa. As to the kind of experiment: Antibacterial activity against gram negative Pseudomonas aeruginosa (MTCC 741). The method, boiled down:
as §2

From ChEMBL document CHEMBL1148560, “Synthesis and biological evaluation of novel C (7) modified chrysin analogues as antibacterial agents” (2006) come the findings set out here.

SMILES strings stand for the structures. In brackets after ≈: the same amount, converted by molar mass.

With `CN(C)CCCCCCOc1cc(O)c2c(=O)cc(-c3ccccc3)oc2c1`, the minimal inhibitory concentration (MIC) was 12.5 mg/L (≈ 32.8 µM) against Bacillus subtilis; 12.5 mg/L (≈ 32.8 µM) in assay [1]; 25 mg/L (≈ 65.5 µM) against Staphylococcus aureus; 25 mg/L (≈ 65.5 µM) against Klebsiella aerogenes; 25 mg/L (≈ 65.5 µM) in assay [2].

`CN1CCN(CCCCOc2cc(O)c3c(=O)cc(-c4ccccc4)oc3c2)CC1`: the minimal inhibitory concentration (MIC) in the assay on Bacillus subtilis was 25 mg/L (≈ 61.2 µM); in assay [1] it was 6.25 mg/L (≈ 15.3 µM); against Staphylococcus aureus it was 12.5 mg/L (≈ 30.6 µM); with Klebsiella aerogenes, 12.5 mg/L (≈ 30.6 µM); in assay [2], 6.25 mg/L (≈ 15.3 µM).

As to `CN(C)CCCOc1cc(O)c2c(=O)cc(-c3ccccc3)oc2c1`, the MIC was 25 mg/L (≈ 73.7 µM) in the assay with Bacillus subtilis; 12.5 mg/L (≈ 36.8 µM) in assay [1]; 12.5 mg/L (≈ 36.8 µM) in the assay on Staphylococcus aureus; 25 mg/L (≈ 73.7 µM) with Klebsiella aerogenes; 12.5 mg/L (≈ 36.8 µM) in assay [2].

On to `O=c1cc(-c2ccccc2)oc2cc(OCCCCN3CCCCC3)cc(O)c12`, for which the MIC in the assay on Bacillus subtilis was found to be 12.5 mg/L (≈ 31.8 µM); in assay [1] it was 12.5 mg/L (≈ 31.8 µM); against Staphylococcus aureus it was 25 mg/L (≈ 63.5 µM); with Klebsiella aerogenes, 25 mg/L (≈ 63.5 µM); in assay [2] it was 6.25 mg/L (≈ 15.9 µM).

On to `CN[C@@H]1[C@H](O[C@H]2[C@H](O[C@H]3[C@H](O)[C@@H](O)[C@H](N=C(N)N)[C@@H](O)[C@@H]3N=C(N)N)O[C@@H](C)[C@]2(O)C=O)O[C@@H](CO)[C@H](O)[C@H]1O` [STREPTOMYCIN], for which the minimum inhibitory concentration (MIC) was found to be 6.25 mg/L (≈ 10.7 µM) in the assay with Bacillus subtilis; 12.5 mg/L (≈ 21.5 µM) in assay [1]; 6.25 mg/L (≈ 10.7 µM) in the assay with Staphylococcus aureus; 1.56 mg/L (≈ 2.69 µM) in the assay with Pseudomonas aeruginosa; 1.56 mg/L (≈ 2.69 µM) with Klebsiella aerogenes; 3.12 mg/L (≈ 5.37 µM) in assay [2].

Consider `O=c1cc(-c2ccccc2)oc2cc(OCCCCN3CCOCC3)cc(O)c12`, for which the minimal inhibitory concentration (MIC) was found to be 6.25 mg/L (≈ 15.8 µM) with Bacillus subtilis; 6.25 mg/L (≈ 15.8 µM) in assay [1]; 12.5 mg/L (≈ 31.6 µM) in the assay on Staphylococcus aureus; 12.5 mg/L (≈ 31.6 µM) with Klebsiella aerogenes; 6.25 mg/L (≈ 15.8 µM) in assay [2].

As to `CC1(C)S[C@@H]2[C@H](NC(=O)Cc3ccccc3)C(=O)N2[C@H]1C(=O)O` [PENICILLIN G], the MIC is 1.56 mg/L (≈ 4.67 µM) with Bacillus subtilis; 3.12 mg/L (≈ 9.35 µM) in assay [1]; 1.56 mg/L (≈ 4.67 µM) against Staphylococcus aureus; 6.25 mg/L (≈ 18.7 µM) with Pseudomonas aeruginosa; 6.25 mg/L (≈ 18.7 µM) with Klebsiella aerogenes; 12.5 mg/L (≈ 37.4 µM) in assay [2].

Consider `O=c1cc(-c2ccccc2)oc2cc(O)cc(O)c12` [CHRYSIN], for which the minimum inhibitory concentration (MIC) against Bacillus subtilis was 50 mg/L (≈ 197 µM); in assay [1] it was 25 mg/L (≈ 98.3 µM); against Staphylococcus aureus it was 50 mg/L (≈ 197 µM); with Klebsiella aerogenes, 50 mg/L (≈ 197 µM); in assay [2], 25 mg/L (≈ 98.3 µM).

On to `O=c1cc(-c2ccccc2)oc2cc(OCCCCCCN3CCCCC3)cc(O)c12`, for which the minimum inhibitory concentration (MIC) against Bacillus subtilis was 25 mg/L (≈ 59.3 µM); in assay [1], 12.5 mg/L (≈ 29.7 µM); with Staphylococcus aureus it was 25 mg/L (≈ 59.3 µM); with Klebsiella aerogenes it was 25 mg/L (≈ 59.3 µM); in assay [2], 25 mg/L (≈ 59.3 µM).

For the compound `O=c1cc(-c2ccccc2)oc2cc(OCCCN3CCCCC3)cc(O)c12`, the minimal inhibitory concentration (MIC) against Bacillus subtilis turned out to be 25 mg/L (≈ 65.9 µM); in assay [1], 12.5 mg/L (≈ 32.9 µM); in the assay with Staphylococcus aureus, 12.5 mg/L (≈ 32.9 µM); against Klebsiella aerogenes, 25 mg/L (≈ 65.9 µM); in assay [2], 6.25 mg/L (≈ 16.5 µM).

For the compound `O=c1cc(-c2ccccc2)oc2cc(OCCCN3CCOCC3)cc(O)c12`, the minimum inhibitory concentration (MIC) against Bacillus subtilis was 12.5 mg/L (≈ 32.8 µM); in assay [1], 12.5 mg/L (≈ 32.8 µM); with Staphylococcus aureus, 25 mg/L (≈ 65.5 µM); against Klebsiella aerogenes it was 25 mg/L (≈ 65.5 µM); in assay [2] it was 12.5 mg/L (≈ 32.8 µM).

Turning to `O=c1cc(-c2ccccc2)oc2cc(OCCCCCCN3CCOCC3)cc(O)c12`, the minimum inhibitory concentration (MIC) (in the assay with Bacillus subtilis; in assay [1]; in the assay on Staphylococcus aureus; against Klebsiella aerogenes; in assay [2]) was 25 mg/L (≈ 59 µM) throughout.

Regarding `CN1CCN(CCCOc2cc(O)c3c(=O)cc(-c4ccccc4)oc3c2)CC1`, the MIC against Bacillus subtilis turned out to be 12.5 mg/L (≈ 31.7 µM); in assay [1], 12.5 mg/L (≈ 31.7 µM); against Staphylococcus aureus, 25 mg/L (≈ 63.4 µM); with Klebsiella aerogenes, 25 mg/L (≈ 63.4 µM); in assay [2], 12.5 mg/L (≈ 31.7 µM).

As to `CN1CCN(CCCCCCOc2cc(O)c3c(=O)cc(-c4ccccc4)oc3c2)CC1`, the MIC against Bacillus subtilis came out at 25 mg/L (≈ 57.3 µM); in assay [1] it was 25 mg/L (≈ 57.3 µM); against Staphylococcus aureus, 12.5 mg/L (≈ 28.6 µM); against Klebsiella aerogenes, 25 mg/L (≈ 57.3 µM); in assay [2] it was 12.5 mg/L (≈ 28.6 µM).

For `CN(C)CCCCOc1cc(O)c2c(=O)cc(-c3ccccc3)oc2c1`, the MIC in the assay with Bacillus subtilis is 6.25 mg/L (≈ 17.7 µM); in assay [1] it was 6.25 mg/L (≈ 17.7 µM); in the assay on Staphylococcus aureus it was 25 mg/L (≈ 70.7 µM); with Klebsiella aerogenes, 25 mg/L (≈ 70.7 µM); in assay [2], 12.5 mg/L (≈ 35.4 µM).
